Test results: ChEMBL document CHEMBL3526048, “In vitro metabolism of rivoglitazone, a novel peroxisome proliferator-activated receptor γ agonist, in rat, monkey, and human liver microsomes and freshly isolated hepatocytes” (Drug Metab Dispos, 2011)

Legend:
[1] = Drug metabolism in human hepatocytes assessed as formation of (2S,3S,4S,5R,6R)-3,4,5-trihydroxy-6-(5-(4-((6-methoxy-1-methyl-1H-benzo[d]imidazol-2-yl)methoxy)benzyl)-2,4-dioxothiazolidin-3-yl)tetrahydro-2H-pyran-2-carboxylic acid at 30 uM after 3 hrs by radio-HPLC/LC-MS/MS analysis; assay type: ADME, cell-based, Hepatocyte
[2] = target: Cytochrome P450 2C19 (Homo sapiens, UniProt P33261); assay: Activity of human CYP2C19 expressed in microsomes isolated from baculovirus infected insect cell assessed as enzyme-mediated 2-mercapto-3-(4-((6-methoxy-1-methyl-1H-benzo[d]imidazol-2-yl)methoxy)phenyl)propanamide formation at 20 uM after 2 hrs by radio-HPLC/LC-MS/MS analysis in presence of NADPH-generating system and NADPH-generating system/SAM; assay type: ADME
Procedure, shortened: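 Baculovirus/insect-cell microsomes expressing single human CYPs, 1 mg/ml protein, with 50 mM potassium phosphate (pH 7.4) or 100 mM Tris-HCl (pH 7.5). NADPH-generating system: 2 mM NADP⁺, 20 mM glucose 6-phosphate, 2 units/ml G6PDH, 10 mM MgCl₂. [¹⁴C]rivoglitazone at 20 μM, 2 h at 37°C with shaking. Control used insect-cell control supersomes. Stopped with acetonitrile; supernatant concentrated under nitrogen; metabolites analysed by radio-HPLC, LC-MS and LC-MS/MS.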

[3] = system: Liver microsome; assay: Drug metabolism in human liver microsomes assessed as formation of 3-(4-((6-methoxy-1-methyl-1H-benzo[d]imidazol-2-yl)methoxy)phenyl)-2-(methylthio)propanamide at 20 uM after 2 hrs by radio-HPLC/LC-MS/MS analysis in presence of NADPH-generating system/SAM; assay type: ADME
[4] = target: T1, UDP-glucuronosyltransferase 1A6 (Homo sapiens, UniProt P19224); assay: Activity of human UGT1A6 expressed in microsomes isolated from baculovirus infected insect cell assessed as enzyme-mediated 2-mercapto-3-(4-((6-methoxy-1-methyl-1H-benzo[d]imidazol-2-yl)methoxy)phenyl)propanoic acid formation at 20 uM after 4 hrs by radio-HPLC/LC-MS/MS analysis in presence of UDPGA; assay type: ADME
T1 sequence (P19224 whole entry): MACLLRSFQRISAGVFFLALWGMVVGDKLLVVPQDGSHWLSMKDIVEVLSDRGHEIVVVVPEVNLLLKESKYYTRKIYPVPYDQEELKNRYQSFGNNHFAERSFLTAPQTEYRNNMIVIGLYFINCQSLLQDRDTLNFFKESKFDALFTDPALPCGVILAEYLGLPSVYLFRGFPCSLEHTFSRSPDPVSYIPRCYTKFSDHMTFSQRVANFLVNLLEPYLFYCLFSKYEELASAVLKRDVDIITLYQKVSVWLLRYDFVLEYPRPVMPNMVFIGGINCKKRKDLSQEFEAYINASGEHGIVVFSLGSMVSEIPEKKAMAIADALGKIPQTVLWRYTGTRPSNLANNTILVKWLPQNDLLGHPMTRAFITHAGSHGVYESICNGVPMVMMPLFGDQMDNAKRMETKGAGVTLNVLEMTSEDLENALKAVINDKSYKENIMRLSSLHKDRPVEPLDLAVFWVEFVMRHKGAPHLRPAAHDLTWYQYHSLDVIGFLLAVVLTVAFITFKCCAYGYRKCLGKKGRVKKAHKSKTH

[5] = Drug metabolism in cynomolgus monkey liver microsomes assessed as formation of 2-hydroxy-3-(4-((6-methoxy-1-methyl-1H-benzo[d]imidazol-2-yl)methoxy)phenyl)propanamide at 20 uM after 2 hrs by radio-HPLC/LC-MS/MS analysis in presence of NADPH-generating system and NADPH-generating system/SAM; assay type: ADME, Macaca fascicularis
[6] = target: T2, UDP-glucuronosyltransferase 1A4 (Homo sapiens, UniProt P22310); assay: Activity of human UGT1A4 expressed in microsomes isolated from baculovirus infected insect cell assessed as enzyme-mediated (2S,3S,4S,5R,6R)-6-((1-carboxy-2-(4-((6-methoxy-1-methyl-1H-benzo[d]imidazol-2-yl)methoxy)phenyl)ethylthio)carbonylamino)-3,4,5-trihydroxytetrahydro-2H-pyran-2-carboxylic acid formation at 20 uM after 4 hrs by radio-HPLC/LC-MS/MS analysis in presence of UDPGA; assay type: ADME
T2 sequence (P22310 whole entry): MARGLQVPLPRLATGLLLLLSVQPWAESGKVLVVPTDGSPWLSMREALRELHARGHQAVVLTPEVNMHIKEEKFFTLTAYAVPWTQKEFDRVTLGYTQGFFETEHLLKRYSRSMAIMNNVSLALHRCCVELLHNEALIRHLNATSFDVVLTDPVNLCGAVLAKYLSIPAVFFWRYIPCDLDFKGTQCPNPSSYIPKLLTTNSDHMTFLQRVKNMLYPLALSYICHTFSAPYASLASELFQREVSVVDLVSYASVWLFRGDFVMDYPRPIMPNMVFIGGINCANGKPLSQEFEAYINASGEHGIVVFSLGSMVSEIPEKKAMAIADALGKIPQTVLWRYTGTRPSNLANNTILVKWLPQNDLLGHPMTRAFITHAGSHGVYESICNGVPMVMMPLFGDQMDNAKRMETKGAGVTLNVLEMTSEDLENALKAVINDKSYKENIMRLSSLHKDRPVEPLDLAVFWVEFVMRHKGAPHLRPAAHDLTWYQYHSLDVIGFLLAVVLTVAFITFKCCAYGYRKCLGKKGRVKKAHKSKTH

[7] = target: Cytochrome P450 3A4 (Homo sapiens, UniProt P08684); assay: Activity of human CYP3A4 expressed in microsomes isolated from baculovirus infected insect cell assessed as enzyme-mediated compound formation treated with [14C]-rivoglitazone at 20 uM after 2 hrs by radio-HPLC/LC-MS/MS analysis in presence of NADPH-generating system; assay type: ADME
Procedure, shortened: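 Baculovirus-insect-cell microsomes expressing the human CYP (1 mg/ml protein) were incubated with [14C]rivoglitazone (20 μM) in 50 mM potassium phosphate (pH 7.4) or 100 mM Tris-HCl (pH 7.5) with an NADPH-generating system (2 mM NADP+, 20 mM glucose 6-phosphate, 2 units/ml G6PDH, 10 mM MgCl2) for 2 h at 37°C. Insect-cell control supersomes served as the control. Reactions were stopped with acetonitrile, and the concentrated supernatants were analysed by radio-HPLC, LC-MS and LC-MS/MS.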

Chain of Cytochrome P450 2C19 (P33261 whole entry): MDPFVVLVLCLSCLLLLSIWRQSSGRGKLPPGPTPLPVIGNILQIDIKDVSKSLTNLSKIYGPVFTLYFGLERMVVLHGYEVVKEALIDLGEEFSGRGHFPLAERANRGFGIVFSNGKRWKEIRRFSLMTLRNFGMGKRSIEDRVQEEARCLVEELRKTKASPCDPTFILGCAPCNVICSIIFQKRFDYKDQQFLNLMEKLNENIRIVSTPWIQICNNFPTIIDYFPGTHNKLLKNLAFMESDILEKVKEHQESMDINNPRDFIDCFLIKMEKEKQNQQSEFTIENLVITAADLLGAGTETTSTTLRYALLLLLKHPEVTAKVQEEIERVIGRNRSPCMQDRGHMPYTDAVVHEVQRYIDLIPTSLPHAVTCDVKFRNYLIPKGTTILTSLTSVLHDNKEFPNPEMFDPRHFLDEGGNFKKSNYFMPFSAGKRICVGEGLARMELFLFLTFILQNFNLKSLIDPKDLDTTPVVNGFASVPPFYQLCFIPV
Chain of Cytochrome P450 3A4 (P08684 whole entry): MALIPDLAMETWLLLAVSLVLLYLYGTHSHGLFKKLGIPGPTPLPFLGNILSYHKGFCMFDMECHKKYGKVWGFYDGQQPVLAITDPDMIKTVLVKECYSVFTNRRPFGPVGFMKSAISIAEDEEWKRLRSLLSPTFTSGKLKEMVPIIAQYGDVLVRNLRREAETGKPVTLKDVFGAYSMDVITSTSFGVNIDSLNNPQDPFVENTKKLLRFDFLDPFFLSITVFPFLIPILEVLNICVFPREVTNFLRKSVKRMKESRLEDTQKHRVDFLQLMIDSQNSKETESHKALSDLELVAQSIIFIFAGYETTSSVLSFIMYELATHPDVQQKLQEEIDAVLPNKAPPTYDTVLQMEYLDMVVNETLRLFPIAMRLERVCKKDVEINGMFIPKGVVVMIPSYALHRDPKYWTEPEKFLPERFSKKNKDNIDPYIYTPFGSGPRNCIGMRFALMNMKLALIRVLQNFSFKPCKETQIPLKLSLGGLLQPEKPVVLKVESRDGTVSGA

| Drug metabolism [1] | Drug metabolism [2] | Drug metabolism [3] | Drug metabolism [4] | Drug metabolism [5] | Drug metabolism [6] | Drug metabolism [7] | Structure (SMILES) |
| --- | --- | --- | --- | --- | --- | --- | --- |
| metabolite_detected | metabolite_detected | metabolite_detected | metabolite_not_detected | metabolite_detected | metabolite_not_detected | – | COc1ccc2nc(COc3ccc(C[14CH]4SC(=O)NC4=O)cc3)n(C)c2c1.Cl (racemic) |
| – | – | – | – | – | – | metabolite_detected | COc1ccc2nc(COc3ccc(CC(S)C(=O)O)cc3)n(C)c2c1 (configuration not stated) |
